Measurements published in ChEMBL document CHEMBL5329221, “A covalent fragment-based strategy targeting a novel cysteine to inhibit activity of mutant EGFR kinase” (RSC Med Chem, 2023).
Activity calls are given as the source filed them. The rule behind the calls is not given here.

Tests used:
[1] = tested on: Epidermal growth factor receptor (Homo sapiens), P00533 [L858R,T790M,C797S]; assay: Inhibition of human EGFR T790M/C797S/L858R mutant assessed as decrease in substrate phosphorylation using Srctide as substrate preincubated for 15 mins followed by substrate addition in presence of 1mM of ATP and measured after 45 mins by microplate reader analysis; conditions: time 60.0 min
Procedure, shortened: (§1)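 Compound at 1 µM final, 15 min preincubation with mutant EGFR in mutant-EGFR buffer (5 mM MgCl2, 1 mM MnCl2) at 200 ng/mL for T790M/C797S/L858R, 180 ng/mL for d746-750/T790M, and 350 ng/mL for d746-750/T790M/C797S. Then 1 mM ATP plus 1.5 µM Srctide for 45 min. Mobility-shift read.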

[2] = tested on: Epidermal growth factor receptor (Homo sapiens), P00533 [UNDEFINED MUTATION]; assay: Inhibition of human EGFR d746-750/T790M mutant assessed as decrease in substrate phosphorylation using Srctide as substrate preincubated for 15 mins followed by substrate addition in presence of 1mM of ATP and measured after 45 mins by microplate reader analysis; conditions: time 60.0 min; procedure, shortened: as §1
[3] = tested on: Epidermal growth factor receptor (Homo sapiens), P00533 [UNDEFINED MUTATION]; assay: Inhibition of human EGFR d746-750/T790M/C797S mutant assessed as decrease in substrate phosphorylation using Srctide as substrate preincubated for 15 mins followed by substrate addition in presence of 1mM of ATP and measured after 45 mins by microplate reader analysis; conditions: time 60.0 min; procedure, shortened: as §1
[4] = tested on: Epidermal growth factor receptor (Homo sapiens), P00533 [L858R]; assay: Inhibition of human EGFR L858R mutant assessed as decrease in substrate phosphorylation using Srctide as substrate preincubated for 15 mins followed by substrate addition in presence of 1mM of ATP and measured after 45 mins by microplate reader analysis; conditions: time 60.0 min
Procedure, shortened: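 Panel format: compound at 1 µM final was preincubated 15 min with kinase in 20 mM HEPES pH 7.4, 5 mM MgCl2, 1 mM MnCl2, 0.003% Brij-35, 0.004% Tween-20, 2 mM DTT. ATP (1 mM) and Srctide (1.5 µM) were then added for 45 min. EDTA stop; mobility-shift read, ex 488/em 530 nm.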

[5] = target: T1, Epidermal growth factor receptor (Homo sapiens, UniProt P00533, C797S/L858R/T790M); assay: Inhibition of N-terminal His6-tagged human EGFR L858R/T790M/C797S mutant expressed in Sf9 cells assessed as decrease in substrate phosphorylation using Ulight-JAK1 peptide as substrate incubated for 1.5 hrs in presence of ATP by TR-FRET based LANCE Ultra kinase assay
Procedure, shortened: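 LANCE Ultra TR-FRET assay with 0.25 nM EGFR_TM, 1 µM ATP, 50 nM ULight-JAK1 peptide, 50 mM HEPES pH 7.5, 10 mM MgCl2, 5 mM MnCl2, 1 mM DTT, 0.015% Brij35, 5% DMSO, 1.5 h at 23°C. EDTA stop, Eu-anti-pTyr PT66, 1 h. Signal is the 665/620 nm ratio, normalised to no-protein controls. IC50 from a four-parameter fit, otherwise % inhibition at the top concentration.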

[6] = target: T1, Epidermal growth factor receptor; assay: Inhibition of N-terminal His6-tagged human EGFR L858R/T790M/C797S mutant expressed in Sf9 cells assessed as decrease in substrate phosphorylation incubated for 45 mins using Srctide as substrate in presence of 5uM of ATP by microplate reader analysis
[7] = tested on: Epidermal growth factor receptor (Homo sapiens), P00533 [L858R,C775S]; assay: Binding affinity to N-terminal His6-tagged human EGFR L858R/C775S mutant expressed in Sf9 cells at pH 7.4 assessed as covalent adduct at +277 Da formation at 0.3 to 1 uM incubated for 1 hrs by LC-MS analysis; conditions: dose 0.3-1 µM
Procedure, shortened: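 EGFR (694-1022) L858R or L858R/C775S as N-terminal His-GST fusions from Sf9 cells, purified by Ni affinity then SEC. Each protein at 0.5 mg/ml was incubated with compound (0.3, 1 or 3 µM) in 20 mM Tris-HCl pH 7.5, 150 mM NaCl, 1 mM TCEP, 5% glycerol, 1 h at room temperature. SDS was added to 1% final, samples boiled 95°C 10 min, then UHPLC-MS.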

[8] = target: Epidermal growth factor receptor (Homo sapiens) (UniProt P00533); assay: Inhibition of wild type human EGFR assessed as decrease in substrate phosphorylation using Srctide as substrate preincubated for 15 mins followed by substrate addition in presence of 1mM of ATP and measured after 45 mins by microplate reader analysis; conditions: time 60.0 min
Procedure, shortened: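 Wild-type EGFR at 800 ng/mL was preincubated 15 min with 1 µM compound in 100 mM HEPES pH 7.4, 0.003% Brij-35, 0.004% Tween-20, 1 mM DTT. Then 1 mM ATP, 1.5 µM Srctide, 10 mM MgCl2 and 10 mM MnCl2 were added for 45 min. Mobility-shift read.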

[9] = target: T1, Epidermal growth factor receptor; assay: Inhibition of N-terminal His6-tagged human EGFR L858R/T790M/C797S mutant expressed in Sf9 cells assessed as decrease in substrate phosphorylation using Srctide as substrate preincubated for 20 mins followed by substrate addition in presence of 5uM of ATP and measured after 45 mins by microplate reader analysis

- inhibition [1]: > 80%
- inhibition [2]: > 80%
- inhibition [3]: > 80%
- inhibition [4]: > 80%
- IC50 [5]: 900 nM
- IC50 [6]: 599 nM
- Activity [7]: Active
- inhibition [8]: > 80%
- IC50 [9]: 239 nM
Compound: C=CC(=O)Nc1cc(-c2cn(C)c3ccccc23)ncn1
